{"source": "ChEMBL document CHEMBL1141109", "about": "“Synthesis of an estrogen receptor beta-selective radioligand: 5-[18F]fluoro-(2R,3S)-2,3-bis(4-hydroxyphenyl)pentanenitrile and comparison of in vivo distribution with 16alpha-[18F]fluoro-17beta-estradiol” (J Med Chem, 2005)", "key": {"[1]": {"test": "Biodistribution of [18F]-FEDPN in alpha estrogen receptor knock out mouse ovaries after 1 h; (n=3)", "format": "ADME, organism-based, Female gonad", "details": "in vivo", "outline": "(§1)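 ERKO female mice (αERKO or βERKO), rested 48 h after shipping, placed on estrogen-free chow, and staged by daily vaginal smears. Injected in a nonestrous stage with 11 µCi [18F]FEDPN in 130 µL of 10% ethanol/saline. Killed at 30 min, 1 h or 2 h. Organs counted and reported as %ID/g ± SD, three animals per point.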"}, "[2]": {"test": "Biodistribution of [18F]FEDPN in beta estrogen receptor knock out mouse ovaries after 1 h; (n=3)", "format": "ADME, organism-based, Female gonad", "details": "in vivo", "outline": "(§2)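 αERKO and βERKO mice, staged by daily vaginal smears and kept on estrogen-free chow, were studied in a nonestrous stage. Each mouse received 11 μCi of tracer in 130 μL of 10% ethanol/saline. Mice were killed at 30 min, 1 h or 2 h (n = 3 each). Organs were removed, blotted, weighed and gamma-counted against an injectate standard. Uptake is given as %ID/g ± SD.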"}, "[3]": {"test": "Biodistribution of [18F]FEDPN in beta estrogen receptor knock out mouse blood after 2 h; (n=3)", "format": "ADME, organism-based", "details": "in vivo", "outline": "as §2"}, "[4]": {"test": "Biodistribution of [18F]FEDPN in beta estrogen receptor knock out mouse lung after 30 min; (n=3)", "format": "ADME, organism-based", "details": "in vivo, 0.5 h", "outline": "as §2"}, "[5]": {"test": "Biodistribution of [18F]FEDPN in alpha estrogen receptor knock out mouse kidney after 30 min; (n=3)", "format": "ADME, organism-based", "details": "in vivo, 0.5 h", "outline": "as §1"}, "[6]": {"test": "Biodistribution of [18F]FEDPN in rat bone after 1 h block when given in tail vein; (n=5)", "format": "ADME, organism-based, Bone element", "details": "in vivo, iv", "outline": "(§3)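 Immature female Sprague–Dawley rats (<25 days old) under isoflurane/O2 got 20 µCi tracer in 150 µL 20% ethanol/saline by tail vein. […] Rats were killed at 30 min, 1 h or 2 h. Organs were blotted, weighed and gamma-counted against an injectate standard. Data are %ID/g ± SD, five rats per point.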"}, "[7]": {"test": "Biodistribution of [18F]FEDPN in alpha estrogen receptor knock out mouse kidney after 2 h; (n=3)", "format": "ADME, organism-based", "details": "in vivo", "outline": "as §1"}, "[8]": {"test": "Biodistribution of [18F]-FEDPN in alpha estrogen receptor knock out mouse blood after 30 min; (n=3)", "format": "ADME, organism-based", "details": "in vivo, 0.5 h", "outline": "as §1"}, "[9]": {"test": "Biodistribution of [18F]FEDPN in beta estrogen receptor knock out mouse uterus after 1 h; (n=3)", "format": "ADME, organism-based", "details": "in vivo", "outline": "(§4)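 αERKO and βERKO mice were fed estrogen-free chow and staged by daily vaginal smears. Mice in a nonestrous stage each received 11 µCi tracer in 130 µL 10% ethanol/saline. Organs were taken at 30 min, 1 h or 2 h and gamma-counted. Uptake is expressed as %ID/g ± SD, three animals per point.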"}, "[10]": {"test": "Biodistribution of [18F]FEDPN in rat lung after 2 h when given in tail vein; (n=5)", "format": "ADME, organism-based", "details": "in vivo, iv", "outline": "as §3"}, "[11]": {"test": "Biodistribution of [18F]FEDPN in beta estrogen receptor knock out mouse liver after 30 min; (n=3)", "format": "ADME, organism-based", "details": "in vivo, 0.5 h", "outline": "as §2"}, "[12]": {"test": "Biodistribution of [18F]FEDPN in rat fat after 1 h block when given in tail vein; (n=5)", "format": "ADME, organism-based, Adipose tissue", "details": "in vivo, iv", "outline": "as §3"}, "[13]": {"test": "Biodistribution of [18F]FEDPN in alpha estrogen receptor knock out mouse bone after 2 h; (n=3)", "format": "ADME, organism-based, Bone element", "details": "in vivo", "outline": "as §1"}, "[14]": {"molecular_target": "Estrogen receptor (Mus musculus) (UniProt O08537+P19785)", "sequence (O08537 whole entry, looked up)": "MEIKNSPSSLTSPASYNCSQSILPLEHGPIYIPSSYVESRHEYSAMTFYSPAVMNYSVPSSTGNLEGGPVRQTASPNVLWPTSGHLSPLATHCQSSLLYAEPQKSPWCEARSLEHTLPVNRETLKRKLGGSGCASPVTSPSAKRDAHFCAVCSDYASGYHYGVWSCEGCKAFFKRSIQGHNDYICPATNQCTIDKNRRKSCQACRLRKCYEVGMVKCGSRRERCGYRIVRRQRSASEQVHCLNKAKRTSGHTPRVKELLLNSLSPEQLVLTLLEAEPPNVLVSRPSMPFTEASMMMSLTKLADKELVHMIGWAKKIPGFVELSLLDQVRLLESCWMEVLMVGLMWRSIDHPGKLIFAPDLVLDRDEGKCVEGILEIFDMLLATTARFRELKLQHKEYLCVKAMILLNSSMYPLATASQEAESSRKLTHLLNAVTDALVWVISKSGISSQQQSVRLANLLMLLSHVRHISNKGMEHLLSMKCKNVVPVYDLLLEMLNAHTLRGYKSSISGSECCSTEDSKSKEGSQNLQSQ", "sequence (P19785 whole entry, looked up)": "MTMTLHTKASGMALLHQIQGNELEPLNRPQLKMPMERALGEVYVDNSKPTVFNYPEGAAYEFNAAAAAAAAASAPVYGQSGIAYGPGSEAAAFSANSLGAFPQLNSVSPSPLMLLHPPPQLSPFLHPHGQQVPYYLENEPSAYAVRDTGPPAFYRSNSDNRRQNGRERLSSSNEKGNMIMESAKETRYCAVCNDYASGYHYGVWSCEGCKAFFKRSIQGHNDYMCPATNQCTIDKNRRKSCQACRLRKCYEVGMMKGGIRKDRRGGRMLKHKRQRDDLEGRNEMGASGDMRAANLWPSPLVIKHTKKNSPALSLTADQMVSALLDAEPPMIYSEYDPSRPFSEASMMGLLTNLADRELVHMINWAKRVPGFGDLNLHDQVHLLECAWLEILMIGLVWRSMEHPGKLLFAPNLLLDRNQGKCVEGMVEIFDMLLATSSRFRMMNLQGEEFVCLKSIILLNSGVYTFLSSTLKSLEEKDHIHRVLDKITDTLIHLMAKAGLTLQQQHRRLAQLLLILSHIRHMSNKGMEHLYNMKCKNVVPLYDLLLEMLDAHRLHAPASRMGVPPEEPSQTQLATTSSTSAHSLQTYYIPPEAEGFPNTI", "test": "Ratio of [18F]FEDPN uptake in uterus of ERbeta KO-mouse (diestrus) and ERalpha KO-mouse (nonestrus) after 30 min"}, "[15]": {"test": "Biodistribution of [18F]FEDPN in rat muscle after 1 h when given in tail vein; (n=5)", "format": "ADME, organism-based, Muscle tissue", "details": "in vivo, iv", "outline": "as §3"}, "[16]": {"test": "Biodistribution of [18F]FEDPN in beta estrogen receptor knock out mouse uterus after 2 h; (n=3)", "format": "ADME, organism-based", "details": "in vivo", "outline": "as §4"}, "[17]": {"test": "Biodistribution of [18F]-FES in alpha estrogen receptor knock out mouse kidney after 2 h; (n=3)", "format": "ADME, organism-based", "details": "in vivo", "outline": "(§5)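 Female αERKO mice rested 48 h after shipping and fed estrogen-free chow. Estrous stage was checked by daily vaginal smears, and mice were used in diestrus. Each received 13 µCi [18F]FES in 100 µL 10% ethanol/saline. Animals were sacrificed at 30 min, 1 h or 2 h (n = 3 each). Tissue uptake is reported as %ID/g ± SD.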"}, "[18]": {"test": "Biodistribution of [18F]FES in alpha estrogen receptor knock out mouse blood after 2 h; (n=3)", "format": "ADME, organism-based", "details": "in vivo", "outline": "(§6)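 Female αERKO mice were rested 48 h after shipping and fed estrogen-free chow. They were staged by daily vaginal smears and studied in diestrus. Each received 13 µCi [18F]FES in 100 µL 10% ethanol/saline and was sacrificed at 30 min, 1 h or 2 h (n = 3 per time). Tissue uptake is given as %ID/g ± SD.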"}, "[19]": {"test": "Biodistribution of [18F]-FES in beta estrogen receptor knock out mouse lung after 2 h; (n=3)", "format": "ADME, organism-based", "details": "in vivo", "outline": "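Female βERKO mice in estrus were used because repeated swabbing had induced pseudopregnancy. They were fed estrogen-free chow. Each received 13 µCi [18F]FES in 100 µL 10% ethanol/saline and was sacrificed at 30 min, 1 h or 2 h (n = 3 each). Tissue uptake is given as %ID/g ± SD.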"}, "[20]": {"test": "Biodistribution of [18F]FES in beta estrogen receptor knock out mouse blood after 1 h; (n=3)", "format": "ADME, organism-based", "details": "in vivo"}, "[21]": {"test": "Biodistribution of [18F]-FES in alpha estrogen receptor knock out mouse bone after 30 min; (n=3)", "format": "ADME, organism-based, Bone element", "details": "in vivo, 0.5 h", "outline": "as §5"}, "[22]": {"test": "Biodistribution of [18F]FES in alpha estrogen receptor knock out mouse muscle after 2 h; (n=3)", "format": "ADME, organism-based, Muscle tissue", "details": "in vivo", "outline": "as §6"}, "[23]": {"test": "Biodistribution of [18F]FES in beta estrogen receptor knock out mouse bone after 1 h; (n=3)", "format": "ADME, organism-based, Bone element", "details": "in vivo"}, "[24]": {"test": "Biodistribution of [18F]FES in beta estrogen receptor knock out mouse brain after 1 h; (n=3)", "format": "ADME, organism-based", "details": "in vivo"}, "[25]": {"test": "Biodistribution of [18F]FES in beta estrogen receptor knock out mouse blood after 2 h; (n=3)", "format": "ADME, organism-based", "details": "in vivo"}, "[26]": {"test": "Biodistribution of [18F]FES in alpha estrogen receptor knock out mouse uterus after 2 h; (n=3)", "format": "ADME, organism-based", "details": "in vivo"}, "[27]": {"test": "Biodistribution of [18F]FES in beta estrogen receptor knock out mouse ovaries after 1 h; (n=3)", "format": "ADME, organism-based, Female gonad", "details": "in vivo"}, "[28]": {"test": "Biodistribution of [18F]FES in beta estrogen receptor knock out mouse thymus after 30 min(n=2); mice in nonestrus stage", "format": "ADME, organism-based", "details": "in vivo, 0.5 h"}, "[29]": {"test": "Biodistribution of [18F]FES in alpha estrogen receptor knock out mouse thymus after 2 h; (n=3)", "format": "ADME, organism-based", "details": "in vivo"}, "[30]": {"test": "Biodistribution of [18F]FES in beta estrogen receptor knock out mouse spleen after 2 h; (n=3)", "format": "ADME, organism-based", "details": "in vivo"}, "[31]": {"test": "Biodistribution of [18F]FES in alpha estrogen receptor knock out mouse muscle after 30 min; (n=3)", "format": "ADME, organism-based, Muscle tissue", "details": "in vivo, 0.5 h"}, "[32]": {"test": "Biodistribution of [18F]FES in beta estrogen receptor knock out mouse muscle after 30 min(n=2); mice in nonestrus stage", "format": "ADME, organism-based, Muscle tissue", "details": "in vivo, 0.5 h"}, "[33]": {"test": "Biodistribution of [18F]FES in beta estrogen receptor knock out mouse heart after 30 min(n=2); mice in nonestrus stage", "format": "ADME, organism-based", "details": "in vivo, 0.5 h"}, "[34]": {"test": "Biodistribution of [18F]FES in alpha estrogen receptor knock out mouse lung after 1 h; (n=3)", "format": "ADME, organism-based", "details": "in vivo"}, "[35]": {"test": "Biodistribution of [18F]FES in beta estrogen receptor knock out mouse thymus after 2 h; (n=3)", "format": "ADME, organism-based", "details": "in vivo"}, "[36]": {"test": "Biodistribution of [18F]FES in beta estrogen receptor knock out mouse uterus after 30 min(n=2); mice in nonestrus stage", "format": "ADME, organism-based", "details": "in vivo, 0.5 h"}}}
{"compound": "N#C[C@H](c1ccc(O)cc1)[C@@H](CCF)c1ccc(O)cc1", "values": [{"measurement": "Biodistribution", "setting": "[1]", "value": 0.52, "unit": "%ID/g"}, {"measurement": "Biodistribution", "setting": "[2]", "value": 0.41, "unit": "%ID/g"}, {"measurement": "Biodistribution", "setting": "[3]", "value": 0.18, "unit": "%ID/g"}, {"measurement": "Biodistribution", "setting": "[4]", "value": 5.38, "unit": "%ID/g"}, {"measurement": "Biodistribution", "setting": "[5]", "value": 7.22, "unit": "%ID/g"}, {"measurement": "Biodistribution", "setting": "[6]", "value": 1.82, "unit": "%ID/g"}, {"measurement": "Biodistribution", "setting": "[7]", "value": 1.94, "unit": "%ID/g"}, {"measurement": "Biodistribution", "setting": "[8]", "value": 0.73, "unit": "%ID/g"}, {"measurement": "Biodistribution", "setting": "[9]", "value": 0.54, "unit": "%ID/g"}, {"measurement": "Biodistribution", "setting": "[10]", "value": 0.19, "unit": "%ID/g"}, {"measurement": "Biodistribution", "setting": "[11]", "value": 4.55, "unit": "%ID/g"}, {"measurement": "Biodistribution", "setting": "[12]", "value": 0.21, "unit": "%ID/g"}, {"measurement": "Biodistribution", "setting": "[13]", "value": 5.45, "unit": "%ID/g"}, {"measurement": "Ratio", "setting": "[14]", "value": 1.67}, {"measurement": "Biodistribution", "setting": "[15]", "value": 0.22, "unit": "%ID/g"}, {"measurement": "Biodistribution", "setting": "[16]", "value": 0.31, "unit": "%ID/g"}]}
{"compound": "C[C@]12CC[C@@H]3c4ccc(O)cc4CC[C@H]3[C@@H]1C[C@@H](F)[C@@H]2O", "note": "[FLUOROESTRADIOL]", "values": [{"measurement": "Biodistribution", "setting": "[17]", "value": 0.72, "unit": "%ID/g"}, {"measurement": "Biodistribution", "setting": "[18]", "value": 0.12, "unit": "%ID/g"}, {"measurement": "Biodistribution", "setting": "[19]", "value": 0.54, "unit": "%ID/g"}, {"measurement": "Biodistribution", "setting": "[20]", "value": 0.3, "unit": "%ID/g"}, {"measurement": "Biodistribution", "setting": "[21]", "value": 0.44, "unit": "%ID/g"}, {"measurement": "Biodistribution", "setting": "[22]", "value": 0.11, "unit": "%ID/g"}, {"measurement": "Biodistribution", "setting": "[23]", "value": 1.08, "unit": "%ID/g"}, {"measurement": "Biodistribution", "setting": "[24]", "value": 0.35, "unit": "%ID/g"}, {"measurement": "Biodistribution", "setting": "[25]", "value": 0.16, "unit": "%ID/g"}, {"measurement": "Biodistribution", "setting": "[26]", "value": 0.36, "unit": "%ID/g"}, {"measurement": "Biodistribution", "setting": "[27]", "value": 5.61, "unit": "%ID/g"}, {"measurement": "Biodistribution", "setting": "[28]", "value": 1.65, "unit": "%ID/g"}, {"measurement": "Biodistribution", "setting": "[29]", "value": 0.1, "unit": "%ID/g"}, {"measurement": "Biodistribution", "setting": "[30]", "value": 0.37, "unit": "%ID/g"}, {"measurement": "Biodistribution", "setting": "[31]", "value": 0.77, "unit": "%ID/g"}, {"measurement": "Biodistribution", "setting": "[32]", "value": 1.89, "unit": "%ID/g"}, {"measurement": "Biodistribution", "setting": "[33]", "value": 0.95, "unit": "%ID/g"}, {"measurement": "Biodistribution", "setting": "[34]", "value": 0.39, "unit": "%ID/g"}, {"measurement": "Biodistribution", "setting": "[35]", "value": 0.38, "unit": "%ID/g"}, {"measurement": "Biodistribution", "setting": "[36]", "value": 18.86, "unit": "%ID/g"}]}
